Laboratory results: ChEMBL document CHEMBL1134348, “Novel glucocorticoid antedrugs possessing a 17beta-(gamma-lactone) ring” (J Med Chem, 2001)
Blank lines part the entries; values can stand above or below the compound they belong to.

Key:
[1] = (§1) % stability in human plasma after 10 minutes.; format: ADME, organism-based; conditions: plasma, read-out: Stability
Summary of the method: (§2)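 Pooled heparinized plasma from 4 volunteers was incubated at 37 °C with test compound at a final concentration of 30 ug/mL, with DMSO-only controls. The reaction was stopped with 2 M citric acid at 10 and 60 min, with a zero-time sample. Supernatants were analysed by reversed-phase HPLC at 240 nm against an internal standard, in duplicate, and reported as % compound remaining.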

[2] = tested on: Rattus norvegicus; experiment: Inhibition of rat ear edema as percentage change in mean weight (58.02+/-1.46 mg) from control group of 55.67+/-1.22 mg at 1.56 ug dose
[3] = tested on: Rattus norvegicus; experiment: Inhibition of rat ear edema as percentage change in mean weight (47.85+/-1.09 mg) from control group of 55.67+/-1.22 mg at 6.25 ug dose
[4] = tested on: Rattus norvegicus; experiment: Inhibition of rat ear edema as percentage change in mean weight (47.21+/-1.28 mg) from control group of 55.67+/-1.22 mg at 25.00 ug dose
[5] = % stability in krebs buffer after 60 minutes.; format: physicochemical; conditions: for remaining at 1 h: Krebs buffer, read-out: Stability
Summary of the method: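 Test compound, at a final concentration of 30 ug/mL, was spiked into Krebs buffer at 37 °C for 60 min, then quenched with 2 M citric acid. Supernatant was analysed by reversed-phase HPLC with UV detection at 240 nm and an internal standard, in duplicate. The read-out was % compound remaining.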

[6] = biological target: T1, Glucocorticoid receptor (Homo sapiens, UniProt P04150); experiment: Affinity for human glucocorticoid receptor
T1 sequence (P04150 whole entry): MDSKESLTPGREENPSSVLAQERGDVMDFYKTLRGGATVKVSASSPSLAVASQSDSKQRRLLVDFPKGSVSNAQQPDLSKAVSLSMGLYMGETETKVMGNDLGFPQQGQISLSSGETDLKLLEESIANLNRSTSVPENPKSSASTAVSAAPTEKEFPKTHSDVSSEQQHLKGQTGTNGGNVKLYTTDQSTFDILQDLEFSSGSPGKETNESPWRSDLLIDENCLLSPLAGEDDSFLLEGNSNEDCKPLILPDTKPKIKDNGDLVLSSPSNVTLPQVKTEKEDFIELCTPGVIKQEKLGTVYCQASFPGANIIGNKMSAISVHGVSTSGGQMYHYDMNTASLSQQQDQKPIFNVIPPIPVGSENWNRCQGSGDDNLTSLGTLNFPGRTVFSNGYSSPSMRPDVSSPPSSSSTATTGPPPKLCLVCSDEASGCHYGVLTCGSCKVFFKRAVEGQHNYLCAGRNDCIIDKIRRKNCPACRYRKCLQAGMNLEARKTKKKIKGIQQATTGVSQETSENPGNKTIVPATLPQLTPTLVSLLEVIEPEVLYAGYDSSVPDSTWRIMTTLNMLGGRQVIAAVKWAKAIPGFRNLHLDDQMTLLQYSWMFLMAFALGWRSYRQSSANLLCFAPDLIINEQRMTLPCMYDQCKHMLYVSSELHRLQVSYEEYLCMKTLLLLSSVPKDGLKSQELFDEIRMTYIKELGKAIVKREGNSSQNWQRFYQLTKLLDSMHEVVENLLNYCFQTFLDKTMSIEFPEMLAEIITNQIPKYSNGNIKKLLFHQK

[7] = (§3) % stability in human plasma after 60 minutes.; format: ADME, organism-based; conditions: plasma, read-out: Stability; summary of the method: as §2
[8] = tested on: Rattus norvegicus; experiment: Inhibition of rat ear edema as percentage change in mean weight (43.03+/-1.19 mg) from control group of 55.67+/-1.22 mg at 100.00 ug dose
[9] = organism: Homo sapiens; experiment: as §1; format: ADME, organism-based; conditions: 10 min; summary of the method: as §2
[10] = organism: Homo sapiens; experiment: as §3; format: ADME, organism-based; conditions: 1 h; summary of the method: as §2
[11] = tested on: Rattus norvegicus; experiment: Inhibition of rat ear edema as percentage change in mean weight (44.39+/-2.26 mg) from control group of 72.25+/-2.24 mg at 4.00 ug dose; format: functional
[12] = tested on: Rattus norvegicus; experiment: Inhibition of rat ear edema as percentage change in mean weight (45.29+/-1.16 mg) from control group of 55.67+/-1.22 mg at 0.25 ug dose; format: functional
[13] = tested on: Rattus norvegicus; experiment: Inhibition of rat ear edema as percentage change in mean weight (40.57+/-1.10 mg) from control group of 55.67+/-1.22 mg at 4.00 ug dose; format: functional
[14] = tested on: Rattus norvegicus; experiment: Inhibition of rat ear edema as percentage change in mean weight (44.71+/-1.53 mg) from control group of 72.25+/-2.24 mg at 1.00 ug dose; format: functional
[15] = tested on: Rattus norvegicus; experiment: Inhibition of rat ear edema as percentage change in mean weight (39.79+/-0.99 mg) from control group of 55.67+/-1.22 mg at 1.00 ug dose; format: functional
[16] = tested on: Rattus norvegicus; experiment: Inhibition of rat ear edema as percentage change in mean weight (64.86+/-2.70 mg) from control group of 72.25+/-2.24 mg at 0.06 microg dose; format: functional
[17] = tested on: Rattus norvegicus; experiment: Inhibition of rat ear edema as percentage change in mean weight (47.21+/-1.49 mg) from control group of 72.25+/-2.24 mg at 0.25 ug dose; format: functional

- Stability [9]: 56%
- remaining at 1 h [5]: 100%
- Stability [10]: 0%
Structure (SMILES): CCC[C@@H]1O[C@@H]2CC3C4C[C@H](F)C5=CC(=O)CC[C@]5(C)[C@@]4(F)[C@@H](O)C[C@]3(C)[C@]2(SC2COC(=O)C2)O1 (single isomer, unassigned; isomer B)

- remaining at 10 min [1]: 0%
- remaining at 1 h [5]: 77%
- remaining at 1 h [7]: 0%
Structure (SMILES): CCC[C@@H]1O[C@@H]2CC3C4C[C@H](F)C5=CC(=O)C=C[C@]5(C)[C@@]4(F)[C@@H](O)C[C@]3(C)[C@]2(SC2CCOC2=O)O1 (some centres undefined)

- remaining at 10 min [1]: 20%
- remaining at 1 h [5]: 89%
- remaining at 1 h [7]: 0%
Structure (SMILES): CC1(C)O[C@@H]2CC3C4C[C@H](F)C5=CC(=O)CC[C@]5(C)[C@@]4(F)[C@@H](O)C[C@]3(C)[C@]2(SC2CCOC2=O)O1 (some centres undefined)

- IC50 [6]: 400 nM
Structure (SMILES): CCC[C@@H]1O[C@@H]2CC3C4C[C@H](F)C5=CC(=O)CC[C@]5(C)[C@@]4(F)[C@@H](O)C[C@]3(C)[C@]2(SC(CCO)C(=O)O)O1 (some centres undefined)

Second part, the compound before the results:

Structure (SMILES): CC1(C)O[C@@H]2CC3C4C[C@H](F)C5=CC(=O)C=C[C@]5(C)[C@@]4(F)[C@@H](O)C[C@]3(C)[C@]2(S[C@@H]2CCOC2=O)O1 (some centres undefined)
- remaining at 10 min [1]: 45%
- Decrease [2]: 0%
- Decrease [3]: 14%
- Decrease [4]: 15.2%
- remaining at 1 h [5]: 90%
- IC50 [6]: 1.4 nM
- remaining at 1 h [7]: 15%
- Decrease [8]: 22.7%

Structure (SMILES): CCC(=O)O[C@]1(C(=O)SCF)[C@H](C)C[C@H]2[C@@H]3C[C@H](F)C4=CC(=O)C=C[C@]4(C)[C@@]3(F)[C@@H](O)C[C@@]21C [FLUTICASONE PROPIONATE]
- Decrease [11]: 38.6%
- Decrease [12]: 18.6%
- Decrease [13]: 27.1%
- Decrease [14]: 38.1%
- Decrease [15]: 28.5%
- Decrease [16]: 10.23%
- Decrease [17]: 34.7%

Structure (SMILES): CC1(C)O[C@@H]2CC3C4C[C@H](F)C5=CC(=O)CC[C@]5(C)[C@@]4(F)[C@@H](O)C[C@]3(C)[C@]2(S[C@@H]2CCOC2=O)O1 (some centres undefined)
- remaining at 10 min [1]: 28%
- remaining at 1 h [5]: 92%
- remaining at 1 h [7]: 0%

Structure (SMILES): CC1(C)O[C@@H]2CC3C4C[C@H](F)C5=CC(=O)C=C[C@]5(C)[C@@]4(F)[C@@H](O)C[C@]3(C)[C@]2(CC2CCOC2=O)O1 (single isomer, unassigned; isomer B)
- remaining at 10 min [1]: 100%
- remaining at 1 h [5]: 100%
- remaining at 1 h [7]: 99%

Structure (SMILES): CC1=C(SC2CCOC2=O)[C@@]2(C)C[C@H](O)[C@@]3(F)C(CCC4=CC(=O)C=C[C@@]43C)C2C1 (single isomer, unassigned; isomer A)
- Stability [9]: 53%
- Stability ([5]; buffer, 1 h): 97%
- Stability [10]: 13%
